Assay results taken from ChEMBL document CHEMBL1250517, “Synthesis and characterization of novel indole derivatives reveal improved therapeutic agents for treatment of ischemia/reperfusion (I/R) injury” (J Med Chem, 2010).

Assays:
Mus musculus [1] = assay: Antiinflammatory activity in Kunming mouse assessed as inhibition of xylene-induced ear edema at 20 mg/kg, po; format: functional
Rattus norvegicus [2] = assay: Antiinflammatory activity in Wistar rat assessed as inhibition of carrageenan-induced paw edema at 20 mg/kg, po administered prior to carrageenan challenge measured after 1 hrs post carrageenan challenge; format: functional
Rattus norvegicus [3] = assay: Antiinflammatory activity in Wistar rat assessed as inhibition of carrageenan-induced paw edema at 20 mg/kg, po administered prior to carrageenan challenge measured after 3 hrs post carrageenan challenge; format: functional
Rattus norvegicus [4] = assay: Antiinflammatory activity in Wistar rat assessed as inhibition of carrageenan-induced paw edema at 20 mg/kg, po administered prior to carrageenan challenge measured after 5 hrs post carrageenan challenge; format: functional
Mus musculus [5] = assay: Antiinflammatory activity in Kunming mouse assessed as inhibition of xylene-induced ear edema at 10 mg/kg, po; format: functional
Mus musculus [6] = assay: Antiinflammatory activity in Kunming mouse assessed as inhibition of xylene-induced ear edema at 5 mg/kg, po; format: functional
PC-12 [7] = assay: Antioxidant activity against nitric oxide scavenging activity in rat PC12 cells assessed as cell survival after 14 hrs by MTT assay; format: functional, cell-based; details: PC-12, 14 h
Summary of the method: (§1)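 PC12 cells (rat adrenal medulla pheochromocytoma) are exposed to free radicals. Compound is given either as preincubation before radical exposure or as incubation after exposure. Viability is read by MTT reduction.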

PC-12 [8] = assay: Antioxidant activity against H2O2 scavenging activity in rat PC12 cells assessed as cell survival after 14 hrs by MTT assay; format: functional, cell-based; details: PC-12, 14 h; summary of the method: as §1
PC-12 [9] = assay: Antioxidant activity against hydroxyl scavenging activity in rat PC12 cells assessed as cell survival after 14 hrs by MTT assay; format: functional, cell-based; details: PC-12, 14 h; summary of the method: as §1
Rattus norvegicus [10] = assay: Antiinflammatory activity against ischemia-reperfused lung tissue edema Wistar rat assessed as ratio of wet tissue weight to dry tissue weight at 20 mg/kg, ip; format: functional; details: route intraperitoneal
Summary of the method: (§2)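 Hind-limb ischemia/reperfusion injury model in rats, with compound at 20 mg/kg. Local injury assessed in skeletal muscle and remote injury in lung. Tissue edema is expressed as wet-to-dry tissue weight ratio. Lipid peroxidation is measured as MDA in plasma and lung, and histology uses H&E-stained sections.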

Rattus norvegicus [11] = assay: Antiinflammatory activity in ischemia-reperfused Wistar rat assessed as TNFalpha level at 20 mg/kg, ip (RVb = 123.4 +/- 8.9 pg/mL); format: functional; details: route intraperitoneal; summary of the method: as §2
Rattus norvegicus [12] = assay: Antiinflammatory activity in ischemia-reperfused Wistar rat assessed as plasma MDA level at 20 mg/kg, ip (RVb = 3.53 +/- 0.34 nmol/mL); format: functional; details: route intraperitoneal; summary of the method: as §2
Rattus norvegicus [13] = assay: Antiinflammatory activity in ischemia-reperfused Wistar rat assessed as lung MDA level at 20 mg/kg, ip measured per gram of tissue (RVb = 72.4 +/- 5.1 nmol); format: functional; details: route intraperitoneal; summary of the method: as §2
Rattus norvegicus [14] = assay: Antiinflammatory activity in ischemia-reperfused Wistar rat assessed as MPO level at 20 mg/kg, ip (RVb = 17.3 +/- 0.8 U/g); format: functional; details: route intraperitoneal; summary of the method: as §2
Rattus norvegicus [15] = assay: Antiinflammatory activity against ischemia-reperfused muscle tissue edema Wistar rat assessed as ratio of wet tissue weight to dry tissue weight at 20 mg/kg, ip; format: functional; details: route intraperitoneal; summary of the method: as §2

Row | SMILES | inhibition in vivo at 20 mg/kg (Mus musculus [1]) [%] | inhibition in vivo at 20 mg/kg (Rattus norvegicus [2]) [%] | inhibition in vivo at 20 mg/kg (Rattus norvegicus [3]) [%] | inhibition in vivo at 20 mg/kg (Rattus norvegicus [4]) [%] | inhibition in vivo at 10 mg/kg (Mus musculus [5]) [%] | inhibition in vivo at 5 mg/kg (Mus musculus [6]) [%] | EC50 (PC-12 [7]) [µM] | EC50 (PC-12 [8]) [µM] | EC50 (PC-12 [9]) [µM] | Ratio (Rattus norvegicus [10]) | Activity (Rattus norvegicus [11]) [pg/mL] | Activity (Rattus norvegicus [12]) [nmol/mL] | Activity (Rattus norvegicus [13]) [nmol] | Activity (Rattus norvegicus [14]) [U/g] | Ratio (Rattus norvegicus [15])
1 | C[C@H]1O[C@@H](CC=O)OC[C@H]1NC(=O)Cc1ccccc1 | 21.9 | 18.4 | 17.5 | 12.9 | – | – | – | – | – | – | – | – | – | – | –
2 | COC(C[C@H]1OC[C@@H](NC(=O)Cc2ccccc2)[C@@H](C)O1)OC | 38.1 | 23.6 | 33.3 | 17.1 | – | – | – | – | – | – | – | – | – | – | –
3 | COc1ccc2[nH]c3c(c2c1)CCN[C@@H]3C[C@H]1OC[C@@H](NC(=O)Cc2ccccc2)[C@@H](C)O1 | 66 | 44.7 | 52.4 | 34.3 | 32.3 | 18.1 | > 100 | 86.8 | 79.6 | – | – | – | – | – | –
4 | C[C@H]1O[C@@H](C[C@H]2NCCc3c2[nH]c2ccccc32)OC[C@H]1NC(=O)Cc1ccccc1 | 44.4 | 34.2 | 47.6 | 21.4 | – | – | – | – | – | – | – | – | – | – | –
5 | COC(=O)[C@@H]1Cc2c([nH]c3ccccc23)[C@@H](C[C@H]2OC[C@@H](NC(=O)Cc3ccccc3)[C@@H](C)O2)N1 | 60 | 39.5 | 49.2 | 35.7 | 30.1 | 16.8 | > 100 | 91.6 | 88.1 | – | – | – | – | – | –
6 | COC(=O)[C@@H]1Cc2c([nH]c3ccccc23)[C@H](C[C@H]2OC[C@@H](NC(=O)Cc3ccccc3)[C@@H](C)O2)N1 | 40.6 | 28.9 | 38.1 | 20 | – | – | – | – | – | – | – | – | – | – | –
7 | COc1ccc2[nH]c3c(c2c1)CCN[C@@H]3C[C@H]1OC[C@@H](N)[C@@H](C)O1 | 81.5 | 31.5 | 68.5 | 57.1 | 57.8 | 30.5 | 88.5 | 32.5 | 25.7 | 3.98 | 76.6 | 2.05 | 49.5 | 10.7 | 4.03
8 | C[C@H]1O[C@@H](C[C@H]2NCCc3c2[nH]c2ccccc32)OC[C@H]1N | 50.4 | 21 | 59.7 | 30 | – | – | – | – | – | – | – | – | – | – | –
9 | COC(=O)[C@@H]1Cc2c([nH]c3ccccc23)[C@@H](C[C@H]2OC[C@@H](N)[C@@H](C)O2)N1 | 74.3 | 26.3 | 61.4 | 48.6 | 60 | 35.2 | 96.3 | 45.7 | 50.9 | – | – | – | – | – | –
10 | COC(=O)[C@@H]1Cc2c([nH]c3ccccc23)[C@H](C[C@H]2OC[C@@H](N)[C@@H](C)O2)N1 | 45.1 | 15.8 | 39.7 | 27.1 | – | – | – | – | – | – | – | – | – | – | –
11 | COc1ccc2c(c1)c(CC(=O)O)c(C)n2C(=O)c1ccc(Cl)cc1 [INDOMETHACIN] | – | 47.3 | 65.1 | 54.3 | 73.6 | – | – | – | – | – | – | – | – | – | –
12 | COc1ccc2[nH]cc(CCNC(C)=O)c2c1 [MELATONIN] | – | – | – | – | – | – | – | – | – | 3.55 | 53.6 | 1.75 | 40.6 | 8.6 | 3.21
